Reference: ChEMBL document CHEMBL3414517, “Synthesis and structure-activity relationship study of a new series of selective σ(1) receptor ligands for the treatment of pain: 4-aminotriazoles” (J Med Chem, 2015)
Converted amounts (≈) assume the structure as drawn. One block for each molecule: values may come before it.

Key:
Cavia porcellus = species: Cavia porcellus; test: Displacement of [3H]-DTG from sigma 2 receptor in guinea pig brain membrane at 1 uM after 120 mins by liquid scintillation counting; type: cell membranes
Method in brief: (§1)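 Guinea pig brain membranes (200 μg) with 10 nM [³H]-DTG in 50 mM Tris-HCl pH 8, σ1R masked by 400 nM (+)-SKF10047; 25 °C, 120 min; 10 μM haloperidol for non-specific binding. Filtered, washed 3× ice-cold 50 mM Tris-HCl pH 7.4, scintillation counted.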

[1] = target: Sigma non-opioid intracellular receptor 1 (Homo sapiens, UniProt Q99720); test: Displacement of [3H](+)-pentazocine from human sigma 1 receptor transfected in HEK293 cells after 120 mins by liquid scintillation counting; type: cell-based
Sequence of Sigma non-opioid intracellular receptor 1 (Q99720 whole entry): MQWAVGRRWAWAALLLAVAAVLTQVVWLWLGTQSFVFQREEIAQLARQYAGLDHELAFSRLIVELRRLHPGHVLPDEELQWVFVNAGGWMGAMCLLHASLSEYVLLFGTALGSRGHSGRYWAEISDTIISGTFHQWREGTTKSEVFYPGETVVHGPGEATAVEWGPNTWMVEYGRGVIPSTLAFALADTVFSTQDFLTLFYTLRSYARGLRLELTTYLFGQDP

[2] = target: Voltage-gated inwardly rectifying potassium channel KCNH2 (Homo sapiens, UniProt Q12809)
Sequence of Voltage-gated inwardly rectifying potassium channel KCNH2 (Q12809 whole entry): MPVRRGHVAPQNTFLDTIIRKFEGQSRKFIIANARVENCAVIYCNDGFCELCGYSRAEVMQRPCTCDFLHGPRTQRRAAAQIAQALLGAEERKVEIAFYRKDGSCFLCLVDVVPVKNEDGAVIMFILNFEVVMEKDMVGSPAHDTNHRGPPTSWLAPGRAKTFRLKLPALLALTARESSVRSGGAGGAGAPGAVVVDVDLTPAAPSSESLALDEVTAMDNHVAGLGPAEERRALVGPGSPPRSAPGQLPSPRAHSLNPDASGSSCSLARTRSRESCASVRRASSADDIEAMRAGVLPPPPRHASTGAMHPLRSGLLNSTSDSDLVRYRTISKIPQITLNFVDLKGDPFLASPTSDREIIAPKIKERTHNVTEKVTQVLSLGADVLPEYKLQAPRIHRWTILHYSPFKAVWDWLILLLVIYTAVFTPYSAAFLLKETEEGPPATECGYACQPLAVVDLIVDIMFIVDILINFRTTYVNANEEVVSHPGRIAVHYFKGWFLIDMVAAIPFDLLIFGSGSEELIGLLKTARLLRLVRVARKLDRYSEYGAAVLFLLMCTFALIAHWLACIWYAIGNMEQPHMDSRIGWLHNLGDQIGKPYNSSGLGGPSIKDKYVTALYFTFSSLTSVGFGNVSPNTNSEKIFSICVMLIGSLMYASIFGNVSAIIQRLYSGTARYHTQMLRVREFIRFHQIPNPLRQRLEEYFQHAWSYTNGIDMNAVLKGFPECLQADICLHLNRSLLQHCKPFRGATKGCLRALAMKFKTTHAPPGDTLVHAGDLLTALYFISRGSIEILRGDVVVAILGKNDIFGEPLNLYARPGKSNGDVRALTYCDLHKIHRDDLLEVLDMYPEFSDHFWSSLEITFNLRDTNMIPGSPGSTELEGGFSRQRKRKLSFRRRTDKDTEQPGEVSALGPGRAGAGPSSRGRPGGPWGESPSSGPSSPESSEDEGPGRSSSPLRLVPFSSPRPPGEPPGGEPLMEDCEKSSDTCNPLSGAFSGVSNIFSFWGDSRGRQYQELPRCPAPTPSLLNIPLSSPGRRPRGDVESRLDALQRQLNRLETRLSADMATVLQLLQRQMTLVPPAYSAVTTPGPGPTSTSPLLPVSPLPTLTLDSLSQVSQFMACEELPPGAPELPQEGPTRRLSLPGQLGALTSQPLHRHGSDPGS

[3] = Displacement of [3H]-DTG from sigma 2 receptor in guinea pig brain membrane after 120 mins by liquid scintillation counting; type: cell membranes, Cavia porcellus; method in brief: as §1
Mus musculus [4] = test: Antinociceptive activity in CD1 mouse sciatic nerve injury-induced neuropathic pain model assessed as reduction in mechanical hypersensitivity measured as hind paw withdrawal response at 80 mg/kg, po treated 30 mins before test by von Frey filament test; type: functional
Method in brief: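 Male CD1 mice with partial sciatic nerve ligation; habituation 4 days, 2 baseline days, allodynia checked days 5 and 8 (vehicle on day 8). Compound given p.o. (10 mL/kg) on day 15, 30 min before von Frey testing; n = 7–8/group, two independent experiments. Effect referenced to day-8 vehicle threshold and pre-surgery baseline.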

[5] = Intrinsic clearance in human liver microsomes assessed as per mg of protein at 10 uM; type: ADME; details: read-out: CLH
Mus musculus [6] = test: Antinociceptive activity against formalin-induced pain in CD1 mouse assessed as reduction in mean licking and biting time at 80 mg/kg, po administered 30 mins before fomalin injection measured during second phase of 15 to 30 mins after formalin challenge; type: functional
Method in brief: (§2)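 Male CD1 mice, 6–8 weeks; 20 μL of 2.5% formalin (0.92% formaldehyde) injected i.pl. into right hind paw midplantar surface. Vehicle 0.5% HPMC or compound given i.p. or p.o. (10 mL/kg) 30 min before formalin; n = 7–8/group. Licking/biting time scored 15–30 min post-injection (phase II), blind; % antinociception derived relative to vehicle group.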

Mus musculus [7] = test: Antinociceptive activity against formalin-induced pain in CD1 mouse assessed as reduction in mean licking and biting time at 40 mg/kg, ip administered 30 mins before fomalin injection measured during second phase of 15 to 30 mins after formalin challenge; type: functional; details: route intraperitoneal; method in brief: as §2
[8] = Dissociation constant, pKa of the compound; type: physicochemical
Method in brief: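 pKa calculated in silico with ACDLABS 9.0.3.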

[9] = Thermodynamic solubility of the compound in phosphate buffer at pH 7.4; type: physicochemical; details: read-out: Therm_solubility
Method in brief: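 Thermodynamic solubility measured from solid compound in phosphate buffer, pH 7.4, quantified by HPLC.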

Mus musculus [10] = test: Antinociceptive activity in CD1 mouse assessed as reduction in capsaicin-induced mechanical hypersensitivity measured as latency time to paw withdrawal response to upward pressure at 80 mg/kg, po administered 30 mins prior to capsaicin-challenge measured after 45 mins of treatment by von Frey filament test; type: functional
Method in brief: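 Female CD1 mice habituated 2 h on mesh platform; vehicle 0.5% HPMC or compound p.o. (10 mL/kg) 30 min before i.pl. capsaicin (1 μg in 20 μL 1% DMSO). 15 min after capsaicin, dynamic plantar aesthesiometer filament (0.5 g) applied ≥5 mm from site, 3 trials averaged, 50 s cut-off; n = 8–26. % reduction of hypersensitivity = (LTD−LTV)/(CT−LTV)×100.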

[11] = Apparent permeability across human Caco2 cells at 10 uM after 2 hrs; type: ADME, cell-based; details: Caco-2
[12] = Lipophilicity, log P of the compound; type: physicochemical; details: octanol/water
Method in brief: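 clogP calculated with ChemDraw Ultra 10.0.3.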

SMILES: Fc1ccc(-n2cc(NCCN3CCCCC3)nn2)c(F)c1
inhibition (Cavia porcellus): 53%

SMILES: Clc1ccc(-n2cc(NCCN3CCCCC3)nn2)cc1Cl
IC50 [2]: 1700 nM | Ki [3]: 323 nM

SMILES: Fc1ccc(-n2cc(NCCN3CCC(F)(F)CC3)nn2)cc1F
IC50 [2]: > 10000 nM | inhibition (Cavia porcellus): 29%

SMILES: Fc1cccc(-n2cc(NCCN3CCCCCC3)nn2)c1
inhibition (Cavia porcellus): 86%

SMILES: C[C@@H]1CCC[C@H](C)N1CCNc1cn(Cc2ccc(F)cc2)nn1
inhibition (Cavia porcellus): 72%

SMILES: Fc1ccc(-n2cc(NCCN3CCCCC3)nn2)cc1F
IC50 [2]: 2200 nM | inhibition (Cavia porcellus): 65%

SMILES: CS(=O)(=O)N(CCN1CCOCC1)c1cn(-c2ccc(Cl)c(Cl)c2)nn1
Ki [1]: > 1000 nM

SMILES: c1c(NCCN2CCOCC2)nnn1C12CC3CC(CC(C3)C1)C2
IC50 [2]: > 10000 nM

SMILES: CC(=O)N(CCN1CCOCC1)c1cn(-c2ccc(Cl)c(Cl)c2)nn1
Ki [1]: 388 nM

SMILES: c1c(NCCN2CCOCC2)nnn1C1CCCCC1
Ki [1]: > 1000 nM

SMILES: CCCN(CCN1CCOCC1)c1cn(-c2ccc(Cl)c(Cl)c2)nn1
Ki [1]: 451 nM

SMILES: Fc1cccc(-n2cc(NCCN3CCCCC3)nn2)c1
IC50 [2]: 5200 nM | inhibition (Cavia porcellus): 59%

SMILES: Clc1ccc(-n2cc(NCCN3CCCCC3)nn2)c(Cl)c1
inhibition (Cavia porcellus): 62%

SMILES: CCN(CCN1CCOCC1)c1cn(-c2ccc(Cl)c(Cl)c2)nn1
Ki [3]: 55 nM

SMILES: Cc1cc(OCCN2CCOCC2)nn1-c1ccc2ccccc2c1
inhibition in vivo at 80 mg/kg (Mus musculus [4]): 62% | microsomal CLint at 10 µM [5]: 3 µL/min/mg | inhibition in vivo at 80 mg/kg (Mus musculus [6]): 66% | inhibition in vivo at 40 mg/kg (Mus musculus [7]): 50% | inhibition in vivo at 80 mg/kg (Mus musculus [10]): 48% | Ki [3]: > 1000 nM

SMILES: Fc1cccc(-n2cc(NCCN3CCN(C4CCCCC4)CC3)nn2)c1
inhibition (Cavia porcellus): 74%

SMILES: Clc1ccc(-n2ccc(NCCN3CCCCC3)n2)cc1Cl
Ki [1]: 10 nM | Ki [3]: 91 nM

SMILES: CCN(CCN1CCOCC1)c1cn(C23CC4CC(CC(C4)C2)C3)nn1
Ki [3]: 72 nM

SMILES: Clc1ccc(-n2cc(NCCN3CCCCC3)nn2)cc1
IC50 [2]: 3100 nM | inhibition (Cavia porcellus): 65%

SMILES: CC(=O)N(CCN1CCOCC1)c1cn(Cc2ccc(Cl)c(Cl)c2)nn1
Ki [1]: 459 nM

SMILES: Fc1ccc(-n2cc(NCCN3CCCCC3)nn2)cc1
inhibition (Cavia porcellus): 54%

The next lines start with results.

Ki [1]: > 1000 nM
SMILES: Fc1ccc(-n2cc(NCCN3CCOCC3)nn2)cc1F

Ki [1]: 662 nM
SMILES: Fc1ccc(Cn2cc(NCCN3CCOCC3)nn2)cc1

Ki [1]: 781 nM
SMILES: Fc1cccc(-n2cc(NCCN3CCOCC3)nn2)c1

Ki [1]: 818 nM
SMILES: CC(=O)N1CCN(CCNc2cn(Cc3ccc(Cl)c(Cl)c3)nn2)CC1

inhibition (Cavia porcellus): 47%
SMILES: Fc1cccc(-n2cc(NCCN3CCCOCC3)nn2)c1

Ki [1]: > 1000 nM
SMILES: c1ccc(Cn2cc(NCCN3CCOCC3)nn2)cc1

inhibition (Cavia porcellus): 66%
SMILES: Clc1ccc(Cn2cc(NCCN3CCCOCC3)nn2)cc1Cl

Ki [1]: 878 nM
SMILES: Fc1ccc(Cn2cc(NCCN3CCOCC3)nn2)cc1F

microsomal CLint at 10 µM [5]: 0.8 µL/min/mg | pKa [8]: 6.6 | solubility thermodynamic [9]: 170 µg/mL (≈ 497 µM) | Papp at 2 h, 10 µM [11]: 51 ×10⁻⁶ cm/s | Ki [3]: > 10000 nM | logP [12]: 2.9
SMILES: Clc1ccc(-n2cc(NCCN3CCOCC3)nn2)cc1Cl
inhibition in vivo at 80 mg/kg (Mus musculus [4]): 56% | inhibition in vivo at 80 mg/kg (Mus musculus [6]): 62% | inhibition in vivo at 40 mg/kg (Mus musculus [7]): 95% | IC50 [2]: > 10000 nM | inhibition in vivo at 80 mg/kg (Mus musculus [10]): 68%

Ki [3]: 624 nM
SMILES: c1ccc(Cn2cc(NCCN3CCCCC3)nn2)cc1

Ki [3]: > 10000 nM
SMILES: Fc1ccc(Cn2cc(NCCN3CCC(F)(F)CC3)nn2)cc1F
IC50 [2]: > 10000 nM

inhibition (Cavia porcellus): 43%
SMILES: Fc1cccc(Cn2cc(NCCN3CCCCC3)nn2)c1
IC50 [2]: > 10000 nM

Ki [3]: 946 nM
SMILES: Fc1ccc(Cn2cc(NCCN3CCCCC3)nn2)cc1F

Ki [3]: 562 nM
SMILES: Clc1ccc(-n2ccc(NCCN3CCOCC3)n2)cc1Cl

inhibition (Cavia porcellus): 87%
SMILES: Clc1ccc(Cn2cc(NCCN3CCCCCC3)nn2)cc1Cl

microsomal CLint at 10 µM [5]: 2.9 µL/min/mg | pKa [8]: 6.7 | solubility thermodynamic [9]: > 4000 µg/mL | Papp at 2 h, 10 µM [11]: 46.2 ×10⁻⁶ cm/s | Ki [3]: > 10000 nM | logP [12]: 2.4
SMILES: Clc1ccc(Cn2cc(NCCN3CCOCC3)nn2)cc1Cl
inhibition in vivo at 80 mg/kg (Mus musculus [4]): 140% | inhibition in vivo at 80 mg/kg (Mus musculus [6]): 67% | inhibition in vivo at 40 mg/kg (Mus musculus [7]): 94% | inhibition in vivo at 80 mg/kg (Mus musculus [10]): 94%

Ki [3]: 69 nM
SMILES: Clc1ccc(Cn2cc(NCCN3CCCCC3)nn2)cc1Cl

Ki [1]: 701 nM
SMILES: CCN(CC)CCNc1cn(Cc2ccccc2)nn1

Ki [3]: > 10000 nM
SMILES: Fc1ccc(Cn2cc(NCCN3CCC(F)(F)CC3)nn2)cc1

Ki [1]: 9620 nM
SMILES: CN1CCN(CCNc2cn(Cc3ccccc3)nn2)CC1

inhibition (Cavia porcellus): 75%
SMILES: c1ccc(Cn2cc(NCCN3CCCCCC3)nn2)cc1

Ki [1]: 508 nM
SMILES: Clc1ccc(Cn2cc(NCCCN3CCOCC3)nn2)cc1Cl

inhibition (Cavia porcellus): 66%
SMILES: Fc1ccc(Cn2cc(NCCN3CCCCC3)nn2)cc1
